Bioassay records from PubChem.
GSH fluor: compound fluoresces at 488/530 nm on GSH beads; GSH beads flow cytometry, compound fluorescence 488/530 nm; hits give high values; fluorescence (KMESF) at 10 µM; 0.25% of 190,000 active; AID 1776; in the data active = fluorescence above about 89;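 note: glutathione beads carrying GST-tagged Bcl family fusion proteins plus one bare bead set; values are compound well signal with DMSO vehicle wells as background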
Avidin bead fluor: avidin bead compound fluorescence profile | Avidin beads, compound fluorescence 488/530 nm, flow cytometry; hits give high values | 0.38% of 220,000 active | fluorescence (KMESF) at 10 µM; in the data active = fluorescence above about 47
ABCG2 inh: inhibitors of human ABCG2 transporter, ABCB1 counter-screen; Q9UNQ0; IgMXP3 cells, JC-1 efflux, flow cytometry; inhibition, % at 6.6 µM; 0.1% of 190,000 active;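 active = inhibition above 80%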;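 note: 0% = DMSO and 100% = nicardipine control wells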
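Measure – % inhibition of efflux relative to nicardipine and DMSO · Test system – ABCG2 IgMXP3 and barcoded ABCB1 CCRF-Adr cell mix · Control set – nicardipine as high control, DMSO as low control · Compound – one concentration, 6.6 µM final · Signal – flow cytometry of retained JC-1 fluorescence · Timing – 10 min exposure at 25 °C with rotation, no wash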
ABCB1 block: human ABCB1 inhibition, ABCG2 as counter-screen; P08183; CCRF-Adr cells, JC-1 efflux, flow cytometry; inhibition, % at 6.6 µM; 0.067% of 190,000 active; AID 1326; in the data active = inhibition above about 40%;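 note: 0% = vehicle and 100% = reference inhibitor; higher value means more JC-1 retained so stronger ABCB1 efflux block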
L major viab: Leishmania major promastigote growth inhibition | Leishmania major promastigotes, resazurin fluorescence viability | inhibition, % at 10 µM | 9% of 200,000 active;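 note: promastigotes grown with compound for 44 hours at 28 °C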
PKD1 inh: inhibitors of human PKD1 kinase; Q15139; PKD1 kinase fluorescence polarization assay; inhibition, % (no concentration beside the values); 0.056% of 200,000 active; AID 797
Target sequence (Q15139 whole entry, looked up): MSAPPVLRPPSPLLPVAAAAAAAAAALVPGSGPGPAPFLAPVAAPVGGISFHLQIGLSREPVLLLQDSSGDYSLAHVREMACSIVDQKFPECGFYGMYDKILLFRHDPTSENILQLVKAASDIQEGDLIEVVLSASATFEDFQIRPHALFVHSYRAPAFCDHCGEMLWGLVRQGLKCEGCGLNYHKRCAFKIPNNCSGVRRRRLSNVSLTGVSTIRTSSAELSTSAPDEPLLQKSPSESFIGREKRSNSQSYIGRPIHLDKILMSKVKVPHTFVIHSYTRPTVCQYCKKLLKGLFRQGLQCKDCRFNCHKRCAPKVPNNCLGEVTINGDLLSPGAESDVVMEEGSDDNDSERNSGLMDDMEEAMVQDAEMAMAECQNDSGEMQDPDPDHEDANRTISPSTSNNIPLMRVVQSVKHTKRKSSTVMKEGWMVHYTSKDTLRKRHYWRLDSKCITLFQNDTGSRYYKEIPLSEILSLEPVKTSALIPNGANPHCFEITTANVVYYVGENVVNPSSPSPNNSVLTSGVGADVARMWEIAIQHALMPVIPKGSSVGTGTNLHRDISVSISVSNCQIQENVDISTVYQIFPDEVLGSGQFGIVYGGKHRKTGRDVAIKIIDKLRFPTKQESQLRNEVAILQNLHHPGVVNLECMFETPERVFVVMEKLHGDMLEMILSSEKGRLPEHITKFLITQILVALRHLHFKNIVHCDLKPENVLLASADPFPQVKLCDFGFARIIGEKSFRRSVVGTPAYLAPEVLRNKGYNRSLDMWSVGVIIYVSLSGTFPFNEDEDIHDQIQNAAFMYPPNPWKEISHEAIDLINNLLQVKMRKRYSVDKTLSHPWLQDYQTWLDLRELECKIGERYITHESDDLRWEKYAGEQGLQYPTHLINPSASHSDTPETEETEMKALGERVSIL
The depositor's hits bear a star. Shown is part of a subset that was picked to be rich in hits. Cut-off read from the data, not from the text of the source, unless noted: active = inhibition above about 50%; inactive = the rest.

`COc1cc(/C=C/C(=O)c2ccc(C)c([N+](=O)[O-])c2)cc(OC)c1O` gave GSH fluor 12, Avidin bead fluor 13, ABCG2 inh 0, ABCB1 block 0, L major viab 79* and PKD1 inh 4.
Screening CCC1Oc2ccc(C)cc2N(CC(=O)N(Cc2ccncc2)Cc2ccco2)C1=O (centres undefined) returned GSH fluor 14, Avidin bead fluor 5, ABCG2 inh 1, ABCB1 block 1, L major viab 80* and PKD1 inh -8.
For Cc1nn(-c2ccccc2)c(Cl)c1CN(C(=O)CCl)c1cccc2ccccc12 the results were GSH fluor 12, Avidin bead fluor 2, ABCG2 inh -6, ABCB1 block 2, L major viab 99* and PKD1 inh 3.
Screening O=C(NC(=S)Nc1cccc(C(F)(F)F)c1)c1csnn1 returned GSH fluor 10, Avidin bead fluor 3, ABCG2 inh 10, ABCB1 block 0, L major viab -1 and PKD1 inh -3.
For CC1(C)Oc2ccc3ccc(=O)oc3c2-c2cnoc21 the results were GSH fluor 17, Avidin bead fluor 56*, ABCG2 inh 1, ABCB1 block 0, L major viab -9 and PKD1 inh -8.
`CC(Sc1nnc(NCc2ccccc2)s1)C(=O)Nc1ccc2c(c1)C(=O)c1ccccc1C2=O` (centres undefined) gave GSH fluor 5, Avidin bead fluor 2, ABCG2 inh -2, ABCB1 block -1, L major viab -2 and PKD1 inh 5.
Screening CC(=O)c1cccc(CN2CCC(CO)(CCCc3ccccc3)CC2)c1 returned GSH fluor 11, Avidin bead fluor 3, ABCG2 inh 1, ABCB1 block 2, L major viab 79* and PKD1 inh -1.
Screening CNC(=S)Nc1cc(Cl)ccc1Oc1ccccc1 returned GSH fluor 6, Avidin bead fluor 2, ABCG2 inh 1, ABCB1 block 0, L major viab 2 and PKD1 inh -4.
`COc1cc(/C=C(/C(=O)c2cccs2)c2nc3ccccc3[nH]2)cc(OC)c1O` gave GSH fluor 19, Avidin bead fluor 7, ABCG2 inh 20, ABCB1 block 2, L major viab 100* and PKD1 inh 7.
Screening COc1cccc(NC(=O)C(Sc2nnc(-c3ccncc3)n2-c2ccc(Cl)cc2)c2ccccc2)c1 (centres undefined) returned GSH fluor 11, Avidin bead fluor 6, ABCG2 inh -3, ABCB1 block 18, L major viab 53* and PKD1 inh -13.
Screening Cc1ccc2c(c1)c1c(n2CC(O)CNC(CO)(CO)CO)CCCC1 (centres undefined) returned GSH fluor 16, Avidin bead fluor 19, ABCG2 inh 6, ABCB1 block 1, L major viab -2 and PKD1 inh -5.
For C/C(=N\NC(=O)c1ccc(O)cc1)c1ccc2c(c1)Nc1ccccc1S2 the results were GSH fluor 15, Avidin bead fluor 6, ABCG2 inh 10, ABCB1 block 0, L major viab 75* and PKD1 inh 18.
Screening CCc1ccc(/C=C2\SC(=S)N(CCC(=O)N3CCN(C)CC3)C2=O)cc1 returned GSH fluor 17, Avidin bead fluor 8, ABCG2 inh 1, ABCB1 block 1, L major viab 99* and PKD1 inh 5.
For Cc1ccc(SCC(=O)Nc2cccc(-c3nnc(-c4ccco4)o3)c2)cc1 the results were GSH fluor 28, Avidin bead fluor 7, ABCG2 inh 0, ABCB1 block 0, L major viab 17 and PKD1 inh -12.
`COCc1cc(=O)[nH]c(Nc2nc3ccccc3o2)n1` gave GSH fluor 22, Avidin bead fluor 24, ABCG2 inh 41, ABCB1 block 1, L major viab 99* and PKD1 inh -12.
`CC(C)c1ccc(NC(=O)NC2CCN(CC(=O)Nc3cccc4ccccc34)CC2)cc1` gave GSH fluor 8, Avidin bead fluor 8, ABCG2 inh 4, ABCB1 block 1, L major viab 58* and PKD1 inh -6.
For O=C(CCC1CCCC1)N1CCN(C2CCCC2)CC1 the results were GSH fluor 34, Avidin bead fluor 6, ABCG2 inh 2, ABCB1 block 0, L major viab 94* and PKD1 inh -18.
`NC(=O)C1CCN(CC(=O)Nc2ccccc2Sc2ccc(Cl)cc2)CC1` gave GSH fluor 11, Avidin bead fluor 12, ABCG2 inh 13, ABCB1 block 2, L major viab 93* and PKD1 inh -2.
Cc1nn(-c2ccccc2)c(C)c1-c1nnc(-c2c(C)nn(-c3ccccc3)c2C)o1 was read as Avidin bead fluor 2.
`O=C(Cc1ccc(F)cc1)N1CCC(N2CCC(C(=O)N3CCOCC3)CC2)CC1` gave GSH fluor 13, Avidin bead fluor 9, ABCG2 inh 5, ABCB1 block 0, L major viab 15 and PKD1 inh -5.
COCCNCCCCOc1ccc(C)cc1[N+](=O)[O-] was read as GSH fluor 22, Avidin bead fluor 7, ABCG2 inh 1, ABCB1 block 0, L major viab 74* and PKD1 inh 6.
Screening Cc1cc(Nc2ccc3c(c2)OCCO3)c2ccccc2n1 returned GSH fluor 8, Avidin bead fluor 15, ABCG2 inh 15, ABCB1 block 0, L major viab 95* and PKD1 inh -7.
For CC[n+]1c(C=C2C=C(C)OC(C)=C2)sc2ccccc21 the results were GSH fluor 14, Avidin bead fluor 23, ABCG2 inh 2, ABCB1 block 1, L major viab 100* and PKD1 inh -5.
CCOc1cc(CNCCO)cc(Br)c1OCc1ccccc1Cl was read as GSH fluor 4, Avidin bead fluor 17, ABCG2 inh 3, ABCB1 block 1, L major viab 100* and PKD1 inh -6.
Cn1c(C(=O)NCCN2CCN(c3ccccc3F)CC2)cc2c(=O)n(C)c3ccccc3c21 was read as GSH fluor 15, Avidin bead fluor 27, ABCG2 inh 10, ABCB1 block 8, L major viab 51* and PKD1 inh 8.
